Measured values gathered from unrelated publications.
Compare with care: the assays were run in different laboratories.
Target: Dual specificity tyrosine-phosphorylation-regulated kinase 2 (DYRK2, Homo sapiens, UniProt Q92630)
Method: competition with immobilised ligand
Sequence (Q92630 1-601, as in one of the studies): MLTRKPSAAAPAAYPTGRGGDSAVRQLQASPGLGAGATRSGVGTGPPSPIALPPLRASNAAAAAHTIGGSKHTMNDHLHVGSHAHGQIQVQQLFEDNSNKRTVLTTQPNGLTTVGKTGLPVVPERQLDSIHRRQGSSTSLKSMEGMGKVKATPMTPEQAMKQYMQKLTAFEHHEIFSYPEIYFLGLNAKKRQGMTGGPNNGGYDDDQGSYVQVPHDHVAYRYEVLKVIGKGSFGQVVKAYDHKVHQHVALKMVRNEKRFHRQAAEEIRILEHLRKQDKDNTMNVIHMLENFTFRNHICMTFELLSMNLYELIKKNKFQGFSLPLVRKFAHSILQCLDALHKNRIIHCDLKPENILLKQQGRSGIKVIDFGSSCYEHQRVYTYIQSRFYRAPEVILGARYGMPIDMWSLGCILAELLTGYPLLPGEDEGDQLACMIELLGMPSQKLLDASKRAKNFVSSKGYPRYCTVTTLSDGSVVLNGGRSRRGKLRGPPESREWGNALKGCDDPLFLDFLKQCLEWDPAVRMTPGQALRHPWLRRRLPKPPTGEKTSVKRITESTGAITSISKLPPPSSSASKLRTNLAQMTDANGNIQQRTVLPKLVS

COc1cnc(Nc2cccc(S(N)(=O)=O)c2)nc1N1CCN(c2ccccc2)C(=O)C1
remaining binding (binding; 1 µM): 56%

COc1ncc2cc3ccccc3nc2c1C#N
remaining binding (cell-free assay; 5 µM): 85%

C[C@@H](c1ccc(-n2cnc3c(N)ncnc32)cc1)N1CCc2nn(C)c(Cc3ccccc3)c2C1=O
remaining binding (binding; 0.1 µM): 79%

CO[C@@H](C)c1c(Nc2ccc([C@H](N(C)C(=O)C3CCS(=O)(=O)CC3)C(F)(F)F)cc2)cnc2cc(Cl)nn12
remaining binding (cell-free assay; 1 µM): 89%

Cc1cnc(Nc2ccc(C(=O)N3CCC(N4CCCC4)CC3)cc2)nc1-c1cc2ccccc2s1
remaining binding (binding; 1 µM): 1.3%

COc1cnc(Nc2cccc(S(N)(=O)=O)c2)nc1N1CCN(c2ccccc2)CC1
remaining binding (binding; 1 µM): 70%

O=C(Nc1ccc(Oc2ccc(F)cc2)cc1)N1CCc2ncccc2[C@H]1c1ccc(F)cc1
remaining binding (cell-free assay; 1 µM): 84%

O=C(Nc1c[nH]nc1C(=O)NC1CCNCC1)c1cc(F)cc(F)c1
remaining binding (binding; 1 µM): 4.8%

COc1cc(-c2cn(C3CCc4ccccc4N(CC(F)(F)F)C3=O)nn2)ccc1-n1ccc(C)n1 (stereo not shown)
remaining binding (cell-free assay; 1 µM): 94%

O=C(c1ccc(Nc2ncc(Cl)c(-c3ccc(Cl)s3)n2)cc1)N1CCC(N2CCCC2)CC1
remaining binding (binding; 1 µM): 3.8%

C[C@@]1(Cc2ccc(C#N)cc2)C(=O)N(c2cc(Cl)cc(Cl)c2)c2ncc(C(=O)NC3(c4nc(C5CCC5)no4)CC3)n21
remaining binding (cell-free assay; 1 µM): 93%

O=C(c1ccc(Nc2nccc(-c3cc4ccccc4s3)n2)cc1)N1CCC(N2CCCC2)CC1
remaining binding (binding; 1 µM): 3.9%

CCN1CCN(Cc2ccc(C(=O)Nc3ccc(C)c(Oc4ccc5c(c4)CC(=O)N5)c3)cc2C(F)(F)F)CC1
remaining binding (binding; 1 µM): 95%
